Results published in ChEMBL document CHEMBL1133118 (J Med Chem, 2000).

Tests used:
Adenosine receptor A2a [1] = biological target: T1, Adenosine receptor A2a (Homo sapiens, UniProt P29274); assay: Displacement of [3H]-SCH- 58261 from human adenosine A2A receptor expressed in CHO cells; range 218-283; assay type: cell-based
Adenosine receptor A2b [2] = biological target: T2, Adenosine receptor A2b (Homo sapiens, UniProt P29275); assay: Tested for inhibitory activity against Adenosine A2b receptor by displacement of [3H]DPCPX expressed in […]; value ranges from 61-80; assay type: cell-based
T2 sequence (P29275 whole entry): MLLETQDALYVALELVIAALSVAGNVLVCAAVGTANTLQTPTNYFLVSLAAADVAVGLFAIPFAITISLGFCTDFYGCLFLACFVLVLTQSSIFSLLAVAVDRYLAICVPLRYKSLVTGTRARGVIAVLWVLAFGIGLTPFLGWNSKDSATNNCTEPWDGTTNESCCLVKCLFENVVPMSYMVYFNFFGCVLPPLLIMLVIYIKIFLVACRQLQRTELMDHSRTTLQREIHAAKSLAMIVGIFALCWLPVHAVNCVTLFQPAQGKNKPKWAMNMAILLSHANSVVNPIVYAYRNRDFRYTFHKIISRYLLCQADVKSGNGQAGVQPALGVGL

Adenosine receptor A1 [3] = biological target: T3, Adenosine receptor A1 (Homo sapiens, UniProt P30542); assay: Displacement of [3H]DPCPX from human adenosine A1 receptor expressed in CHO cells; range 179-317; assay type: cell-based
T3 sequence (P30542 whole entry): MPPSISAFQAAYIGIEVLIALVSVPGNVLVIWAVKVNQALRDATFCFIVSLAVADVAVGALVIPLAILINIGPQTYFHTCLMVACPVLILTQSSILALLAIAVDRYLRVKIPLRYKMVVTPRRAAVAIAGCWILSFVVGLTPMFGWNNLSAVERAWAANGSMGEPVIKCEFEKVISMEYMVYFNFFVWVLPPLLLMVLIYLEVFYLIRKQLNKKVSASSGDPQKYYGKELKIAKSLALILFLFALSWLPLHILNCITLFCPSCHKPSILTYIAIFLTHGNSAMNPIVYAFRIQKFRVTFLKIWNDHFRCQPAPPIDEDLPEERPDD

Adenosine receptor A3 [4] = biological target: T4, Adenosine receptor A3 (Homo sapiens, UniProt P0DMS8); assay: Inhibition of cAMP accumulation in CHO cells expressing human A3 adenosine receptor; assay type: functional, cell-based
T4 sequence (P0DMS8 whole entry): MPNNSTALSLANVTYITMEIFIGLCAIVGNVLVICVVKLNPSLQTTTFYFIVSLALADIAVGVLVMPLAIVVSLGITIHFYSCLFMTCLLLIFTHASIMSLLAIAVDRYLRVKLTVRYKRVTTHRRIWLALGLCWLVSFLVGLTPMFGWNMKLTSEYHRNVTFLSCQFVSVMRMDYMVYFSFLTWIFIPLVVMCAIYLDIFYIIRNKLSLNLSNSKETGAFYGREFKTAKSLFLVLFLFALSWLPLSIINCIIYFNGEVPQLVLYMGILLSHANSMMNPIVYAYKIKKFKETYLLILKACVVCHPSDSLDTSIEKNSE

[5] = biological target: Adenosine receptors; A1 & A3 (Homo sapiens) (UniProt P30542+P0DMS8); assay: Ratio of binding affinity of human A1 receptor to that of human A3 receptor; assay type: protein assay
Summary of the method: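 Ki ratio from displacement in CHO membranes, 6–8 concentrations, n=3-6, filtration counting. A1: 1 nM [3H]DPCPX, 50 μg protein, 120 min at 25 °C, nonspecific with 10 μM CHA. A3: 1 nM [3H]MRE3008-F20, 50 μg protein, Tris/10 mM MgCl2 pH 7.4, 120 min at 4 °C, nonspecific with 1 μM MRE3008-F20.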

[6] = biological target: Adenosine receptors; A2b & A3 (Homo sapiens) (UniProt P29275+P0DMS8); assay: Ratio of binding affinity of human A2B receptor to that of human A3 receptor; assay type: protein assay
Summary of the method: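 Ki ratio, n=3-6, 6–8 concentrations. A2B in HEK-293 membranes (20 μg): 40 nM [3H]DPCPX, 50 mM Tris HCl, 10 mM MgCl2, 1 mM EDTA, 0.1 mM benzamidine pH 7.4, 2 IU/mL adenosine deaminase, 60 min at 25 °C, nonspecific with 100 μM NECA. A3 in CHO membranes (50 μg): 1 nM [3H]MRE3008-F20, 120 min at 4 °C.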

[7] = biological target: T5, Adenosine receptor A3 (Homo sapiens) (UniProt P0DMS8); conditions: CHO, 1 uM
T5 sequence (whole entry): T4 sequence (P0DMS8 whole entry)

Adenosine receptor A3 [8] = biological target: T4, Adenosine receptor A3; assay: biochemical
Adenosine receptor A1 [9] = biological target: T3, Adenosine receptor A1; assay: Displacement of [3H]DPCPX from human adenosine A1 receptor expressed in CHO cells; range 170-358; assay type: cell-based
Adenosine receptor A2a [10] = biological target: T1, Adenosine receptor A2a; assay: Displacement of [3H]-SCH- 58261 from human adenosine A2A receptor expressed in CHO cells; range 267-453; assay type: cell-based
[11] = biological target: T5, Adenosine receptor A3 (Homo sapiens); assay: Percentage of blockade by 1 uM of the inhibition by 100 nM IB-MECA-inhibited cAMP accumulation in CHO cells expressing human adenosine A3 receptor.; assay type: functional, cell-based
Summary of the method: (§1)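 CHO cells stably expressing human A3 receptor; membranes in 50 mM Tris HCl, 10 mM MgCl2, 1 mM EDTA pH 7.4 with 5 μM GTP, 0.5 mM […] and 2.0 IU/mL adenosine deaminase. Preincubated 10 min at 37 °C, then IB-MECA (100 nM) and/or antagonist with 1 mM ATP and 10 μM forskolin for 10 min. Boiled 2 min. cAMP read by [3H]cAMP competition with adrenal binding protein.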

Adenosine receptor A3 [12] = biological target: T4, Adenosine receptor A3; assay: biochemical; remark: listed apart in the source
Adenosine receptor A2b [13] = biological target: T2, Adenosine receptor A2b; assay: Displacement of [3H]DPCPX from Adenosine A2b receptor expressed in HEK-293 cells; range 934-1327
[14] = biological target: T5, Adenosine receptor A3 (Homo sapiens); assay: Percent reversal of 100 nM IB-MECA-inhibited cAMP accumulation in CHO cells expressing human adenosine A3 receptor at 1 uM; range 26-54; assay type: functional, cell-based; summary of the method: as §1
Adenosine receptor A2a [15] = biological target: T1, Adenosine receptor A2a; assay: Displacement of [3H]-SCH- 58261 from human adenosine A2A receptor expressed in CHO cells; range 85-140; assay type: cell-based
Adenosine receptor A2b [16] = biological target: T2, Adenosine receptor A2b; assay: Displacement of [3H]DPCPX from Adenosine A2b receptor expressed in […]; range 70-94; assay type: cell-based
Adenosine receptor A1 [17] = biological target: T3, Adenosine receptor A1; assay: Displacement of [3H]DPCPX from human adenosine A1 receptor expressed in CHO cells; range 329-375; assay type: cell-based
Adenosine receptor A3 [18] = biological target: T4, Adenosine receptor A3; assay: Displacement of [3H]MRE3008-F20 from human adenosine A3 receptor expressed in CHO cells; range 50-61; assay type: cell-based
Adenosine receptor A2b [19] = biological target: T2, Adenosine receptor A2b; assay: Displacement of [3H]DPCPX from Adenosine A2b receptor expressed in CHO cells; range 35-45; assay type: cell-based; conditions: in the assay text read “HEK-293 cells” for “CHO cells”
Summary of the method: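 Human recombinant A2B receptor was expressed in HEK-293 cell membranes (20 μg protein). Incubated with 40 nM [3H]DPCPX in 50 mM Tris HCl, 10 mM MgCl2, 1 mM EDTA, 0.1 mM benzamidine, pH 7.4, with 2 IU/mL adenosine deaminase, at least 6–8 test concentrations, 60 min, 25 °C. Nonspecific binding was taken with 100 μM NECA; n=3-6.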

Adenosine receptor A2a [20] = biological target: T1, Adenosine receptor A2a; assay: Displacement of [3H]-SCH- 58261 from human adenosine A2A receptor expressed in CHO cells; range 1.90-3.37; assay type: cell-based
Adenosine receptor A3 [21] = biological target: T4, Adenosine receptor A3; assay: biochemical; remark: listed apart in the source
Adenosine receptor A1 [22] = biological target: T3, Adenosine receptor A1; assay: Displacement of [3H]-DPCPX from human adenosine A1 receptor expressed in CHO cells; range 6.9-9.7; assay type: cell-based
Adenosine receptor A2a [23] = biological target: T1, Adenosine receptor A2a; assay: Displacement of [3H]-SCH- 58261 from human adenosine A2A receptor expressed in CHO cells; range 8.7-10.5; assay type: cell-based
Adenosine receptor A3 [24] = biological target: T4, Adenosine receptor A3; assay: Inhibition of cAMP accumulation in CHO cells expressing human adenosine A3 receptor; assay type: functional, cell-based
Adenosine receptor A2b [25] = biological target: T2, Adenosine receptor A2b; assay: Displacement of [3H]DPCPX from Adenosine A2b receptor expressed in HEK-293 cells; range 23-40

T1 sequence (P29274 whole entry): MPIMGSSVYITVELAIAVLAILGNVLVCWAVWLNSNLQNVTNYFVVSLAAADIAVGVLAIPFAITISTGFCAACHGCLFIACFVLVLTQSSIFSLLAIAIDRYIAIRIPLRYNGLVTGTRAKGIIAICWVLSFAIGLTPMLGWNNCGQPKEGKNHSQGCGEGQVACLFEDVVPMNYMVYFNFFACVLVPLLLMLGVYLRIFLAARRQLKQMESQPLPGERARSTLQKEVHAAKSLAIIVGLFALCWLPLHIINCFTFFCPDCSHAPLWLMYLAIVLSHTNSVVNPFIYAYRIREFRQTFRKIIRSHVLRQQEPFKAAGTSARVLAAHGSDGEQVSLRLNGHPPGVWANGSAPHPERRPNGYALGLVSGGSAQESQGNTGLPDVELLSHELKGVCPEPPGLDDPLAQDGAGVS

O=C(Nc1cccc(Cl)c1)Nc1nc2n[nH]cc2c2nc(-c3ccco3)nn12
Ki (Adenosine receptor A2a [1]): 248 nM
Ki (Adenosine receptor A2b [2]): 70 nM
Ki (Adenosine receptor A1 [3]): 238 nM
IC50 (Adenosine receptor A3 [4]): 5.3 nM
Ratio [5]: 476
Ratio [6]: 140
inhibition [7]: 88%
Ki (Adenosine receptor A3 [8]): 0.5 nM

Nc1nc2nn(CCc3cc(Br)c(Br)cc3Br)cc2c2nc(-c3ccco3)nn12
Ki (Adenosine receptor A1 [9]): 247 nM
Ki (Adenosine receptor A2a [10]): 348 nM
Ratio [5]: 0.06
Ratio [6]: 0.25
inhibition [11]: 3%
Ki (Adenosine receptor A3 [12]): 4480 nM
Ki (Adenosine receptor A2b [13]): 1110 nM

CC(C)=CCn1cc2c(nc(NC(=O)Nc3cccc(Cl)c3)n3nc(-c4ccco4)nc23)n1
inhibition [14]: 38%
Ki (Adenosine receptor A2a [15]): 110 nM
Ki (Adenosine receptor A2b [16]): 81 nM
Ki (Adenosine receptor A1 [17]): 352 nM
Ki (Adenosine receptor A3 [18]): 55 nM
Ratio [5]: 6.4
Ratio [6]: 1.47

CCCn1cc2c(nc(N)n3nc(-c4ccco4)nc23)n1
Ki (Adenosine receptor A2b [19]): 39 nM
Ki (Adenosine receptor A2a [20]): 2.51 nM
Ratio [5]: 0.024
Ratio [6]: 0.095
inhibition [11]: 23%
Ki (Adenosine receptor A3 [21]): 408 nM

O=C(Nc1cccc(Cl)c1)Nc1nc2ccc(Cl)cc2c2nc(-c3ccco3)nn12
Ki (Adenosine receptor A1 [22]): 8.1 nM
Ki (Adenosine receptor A2a [23]): 9.5 nM
IC50 (Adenosine receptor A3 [24]): 2.4 nM
Ratio [5]: 54
Ratio [6]: 157
inhibition [11]: 95%
Ki (Adenosine receptor A2b [25]): 30 nM
